Assay outcomes as filed in PubChem BioAssay.
LMPTP block = LMPTP phosphatase inhibitors, primary screen, biochemical, fluorescence intensity, uHTS; inhibition, % at 20 µM; AID 651560, 2012; Low molecular weight phosphotyrosine protein phosphatase (Homo sapiens), P24666; 360,000 compounds, 0.22% hits; recombinant LMPTP-A, OMFP fluorogenic substrate;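 active = compounds that cut the enzyme signal by at least half of the control window in the single-dose screen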
Target sequence (P24666 whole entry, looked up): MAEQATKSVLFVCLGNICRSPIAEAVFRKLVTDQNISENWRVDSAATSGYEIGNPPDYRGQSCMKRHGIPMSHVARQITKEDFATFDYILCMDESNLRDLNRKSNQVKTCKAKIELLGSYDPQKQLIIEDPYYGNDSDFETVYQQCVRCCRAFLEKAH
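Assay system: LMPTP-A, protein tyrosine phosphatase of low molecular weight / Medium: pH 6.0 Bis-Tris buffer with DTT and Triton X-100 / Schedule: 50 min enzyme reaction at room temperature, protected from light / Measured by: endpoint fluorescence intensity from OMFP dephosphorylation / Read-out basis: % inhibition relative to no-enzyme and uninhibited control wells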
SUMO1-SIM PPI = modulators of SUMO1 protein-protein interactions, primary screen, biochemical, uHTS | Small ubiquitin-related modifier 1 (Homo sapiens), P63165 | inhibition, % at 20 µM | 360,000 compounds, 0.33% hits | AID 602429, 2012 | SUMO1 binding to a labelled peptide, TR-FRET, 1 h; in the data active = inhibition above about 37%
Target sequence (P63165 whole entry, looked up): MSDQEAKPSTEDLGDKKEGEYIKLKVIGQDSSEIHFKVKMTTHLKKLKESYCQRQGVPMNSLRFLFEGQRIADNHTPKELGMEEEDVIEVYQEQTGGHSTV
STEP inh = STEP phosphatase inhibitors, primary screen, biochemical, fluorescence intensity, uHTS; Tyrosine-protein phosphatase non-receptor type 5 (Homo sapiens), P54829; recombinant STEP, OMFP fluorogenic substrate; inhibition, % at 20 µM; 360,000 compounds, 0.25% hits; AID 588621, 2011;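 active = inhibition at 20 µM, scaled per plate between control wells, above about 37%, limit read from the data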
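System: isolated STEP enzyme; schedule: 20 min enzyme reaction at room temperature, protected from light; medium: Bis-Tris buffer pH 6.0, 2.5 mM DTT, 0.005% Tween 20; signal: fluorescence, 480/540 nm; dosing: single compound dose of 20 µM, 1% DMSO final; also added: OMFP substrate, 25 µM final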
Scp-1 inhibitor = Scp-1 phosphatase inhibitors, primary screen, biochemical, colorimetric, uHTS; Carboxy-terminal domain RNA polymerase II polypeptide A small phosphatase 1 (Homo …; Recombinant Scp1, phosphopeptide, malachite green phosphate absorbance; inhibition, % at 20 µM; 340,000 compounds, 0.88% hits;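 active = inhibition above about 50% at 20 µM, limit read from the data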
Target sequence (Q9GZU7 76-261 limits assumed): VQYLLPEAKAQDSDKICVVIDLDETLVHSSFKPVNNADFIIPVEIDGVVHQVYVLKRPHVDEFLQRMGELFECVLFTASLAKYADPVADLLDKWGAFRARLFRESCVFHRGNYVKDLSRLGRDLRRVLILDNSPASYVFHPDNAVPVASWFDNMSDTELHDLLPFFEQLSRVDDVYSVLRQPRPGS
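Test system: SCP-1 phosphatase catalytic domain, residues 76-261 | Compound dosing: One concentration, 20 µM, with 1.0% DMSO | Schedule: 45 min room-temperature reaction, 5 min colour, 30 min stabiliser | Detection: Absorbance at 630 nm | Read-out basis: % inhibition of SCP-1 phosphate liberation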
DNMT1 inh = human DNMT1 methyltransferase inhibitors, primary screen, biochemical, molecular beacon, fluorescence, HinP1I cleavage, uHTS. inhibition (reported as % activation of signal), % at 10 µM. DNA (cytosine-5)-methyltransferase 1 (Homo sapiens), P26358. 360,000 compounds, 0.83% hits; in the data active = inhibition above about 50%
Scp-1 conf = Scp-1 phosphatase inhibitors, retest, confirmation, biochemical, colorimetric, single concentration | shares compounds with Scp-1 inhibitor | recombinant SCP-1 catalytic domain, phosphate release, malachite green absorbance | inhibition, % at 20 µM | 2,500 compounds, 61% hits
MG interference = colorimetric readout interference by compounds, confirmation, artefact control for Scp-1 inhibitor project, biochemical, single concentration; apparent inhibition (interference), % at 20 µM; Colorimetric interference counterscreen, malachite green absorbance 630 nm; 2,500 tested, under 10 active; shares compounds with Scp-1 inhibitor;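 also: compounds added after enzyme reaction finished so only phosphate colour detection is probed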
Scp-1 Tm shift = Scp-1 binding by thermal shift, confirmation, orthogonal assay for Scp-1 inhibitor project, biophysical, differential scanning fluorimetry | shares compounds with Scp-1 inhibitor | Recombinant SCP1, Sypro Orange thermal shift Tm | thermal shift relative to vanadate control, % at 40 µM | 1,500 compounds, 25% hits | AID 540329, 2011;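 active = substances whose mean melting-temperature shift, as a percentage of the reference inhibitor's shift, reaches about 5.3%, limit read from the data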
Each line names hits and unclear results; the compound was inactive in the other large screens (follow-up assays come after a bar, where shown). Only some compounds are listed: those with a hit (about 1.7% of all), similar ones and a draw of the others.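 The calls were made as follows, unless noted: active = inhibition of at least 30% at 20 µM; inactive = the rest.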

Cc1ccc(CNC(=O)Cn2ccc(NC(=O)OCc3ccccc3)nc2=O)o1	none | Scp-1 conf inactive | MG interference inactive
N#C/C(=C\c1cc2c(cc1Br)OCO2)c1ccc(C(=O)O)cc1	Scp-1 inhibitor 52 | Scp-1 conf 68 | MG interference inactive | Scp-1 Tm shift inactive
Cc1ccc(NC(=O)CSc2ccccc2NC(=O)c2ccccc2)cc1Cl	none
O=C(CCC(=O)Nc1cccc(Cl)c1)N/N=C/c1cc([N+](=O)[O-])ccc1O	none
CC(Sc1nc2cc([N+](=O)[O-])ccc2n1-c1ccc(F)cc1)C(=O)NCc1ccc2c(c1)OCO2 (stereo not drawn)	none
Cc1c(NC(=O)CC(=O)Nc2c(C)n(C)n(-c3ccccc3)c2=O)c(=O)n(-c2ccccc2)n1C	none
CC(=O)Nc1cccc(NC(=O)CSc2ccc(-c3ccco3)nn2)c1	Scp-1 inhibitor 70 | Scp-1 conf inactive | MG interference inactive
CC1(C)CC(NC(=O)C2CCN(S(=O)(=O)c3cccc(C(F)(F)F)c3)CC2)CC(C)(C)N1	none
CCOC(=O)CN1C(=O)N[C@H](c2ccc(Br)cc2)C(C(C)=O)=C1C	Scp-1 inhibitor 76 | Scp-1 conf inactive | MG interference inactive
O=C(OCc1nnc(-c2ccccc2)o1)c1ccc(S(=O)(=O)NCc2ccco2)cc1	Scp-1 inhibitor 52.7 | Scp-1 conf 67.8 | MG interference inactive | Scp-1 Tm shift inactive
CC(C)OCCCNC(=O)C1CCN(S(=O)(=O)N2CCCCC2)CC1	none
C[C@H](CO)N1C[C@H](C)[C@@H](CN(C)S(C)(=O)=O)Oc2c(NC(=O)c3ccncc3)cccc2C1=O	Scp-1 inhibitor 54.9 | Scp-1 conf inactive | MG interference inactive
C/C(=N\NC(=O)c1ccc(Cl)cc1)c1ccc(Br)s1	none
Cc1ccc(NC(=O)N/C=C/c2ccco2)c(C)c1	none
CCOC(=O)C[C@H]1c2ccccc2S(=O)(=O)N1Cc1cccc(C(F)(F)F)c1	none
CCC(CC)C(=O)c1c[nH]c(C(=O)NCc2ccc(F)cc2)c1	none
O=C(NCc1cccnc1)c1cccc(S(=O)(=O)N2CCOCC2)c1	Scp-1 inhibitor 63.6 | Scp-1 conf inactive | MG interference inactive
CCc1ccc(CNCCNC(=O)c2ccco2)cc1	none
CCC(C)Oc1cccc(OCCCCN2C(=O)NC(C)(C)C2=O)c1 (stereo not drawn)	none
Cc1c(CCC(=O)O)c(=O)oc2c(C)c3occ(-c4ccc(Cl)cc4)c3cc12	LMPTP block 88, Scp-1 inhibitor 64 | Scp-1 conf 77 | MG interference inactive | Scp-1 Tm shift inactive
O=C1NCCN1CCNS(=O)(=O)c1ccc(F)c(Cl)c1	none | Scp-1 conf inactive | MG interference inactive
O=C1Cc2cc(S(=O)(=O)Nc3ccccc3Cl)cc3c2N1CCC3	none
CC(=O)c1cccc(NC(=O)Cn2nc(-c3ccc(Cl)cc3)ccc2=O)c1	Scp-1 inhibitor 51.2 | Scp-1 conf inactive | MG interference inactive
COc1ccc(CN(C(=O)/C=C/c2ccco2)C2CCS(=O)(=O)C2)cc1 (stereo not drawn)	Scp-1 inhibitor 87.4 | Scp-1 conf 45.5 | MG interference inactive | Scp-1 Tm shift inactive
CCOC(=O)c1[nH]c(C)c(C(=O)NCc2ccco2)c1C	Scp-1 inhibitor 63.8 | Scp-1 conf inactive | MG interference inactive
Cn1nc(C(C)(C)C)cc1NC(=O)C1(C)CCN1C(=O)CC(c1ccccc1)c1ccccc1 (stereo not drawn)	none (no result: Scp-1 inhibitor)
Cc1cc(=O)[nH]c(NN=C2C3CC4CC(C3)CC2C4)n1	none
COc1ccc(NS(=O)(=O)c2ccc(O)c(C(=O)OCC(=O)N3CCCCC3)c2)cc1	none
CSc1ccc(CCNC(=O)CSc2ccsc2[N+](=O)[O-])cc1	Scp-1 inhibitor 51 | Scp-1 conf 55 | MG interference inactive | Scp-1 Tm shift 7.5
CCc1oc2ccccc2c1C(=O)CCN1CCCCC1	Scp-1 inhibitor 57 | Scp-1 conf inactive | MG interference inactive
O=C(O)CCC(=O)N1N=C(c2c(-c3ccccc3)c3cc(Cl)ccc3[nH]c2=O)CC1c1ccco1 (stereo not drawn)	none
Cc1ccc(-n2[nH]c(C)c(/C=N/Nc3ccc([N+](=O)[O-])cc3[N+](=O)[O-])c2=O)cc1C	STEP inh 70.3, Scp-1 inhibitor 95.5 | Scp-1 conf 67.5 | MG interference inactive | Scp-1 Tm shift 10.7
CCCCNC(=O)C1Cc2cc(S(=O)(=O)N3CCCC3)ccc2N1C(C)=O (stereo not drawn)	none
Cc1ccc(S(=O)(=O)NC[C@H]2O[C@@H](n3ccc(N)nc3=O)[C@H](O)[C@@H]2O)s1	none (no result: Scp-1 inhibitor)
OCC1CCCCN1CC(O)COC(c1ccc(F)cc1)c1ccc(F)cc1 (stereo not drawn)	none
COCCNC(=O)C(c1c[nH]c2ccccc12)N(C(=O)c1snc(C(N)=O)c1N)c1cccc(OC)c1 (stereo not drawn)	none
CCN1C(=O)[C@@H]2[C@@H](c3ccc(SC4CCCCC4)c(OC)c3)N3CCCC[C@@]3(C(=O)OC)[C@@H]2C1=O	Scp-1 inhibitor 52.9 | Scp-1 conf inactive | MG interference inactive
CN1CCN(C(=O)CN(c2ccccc2)S(=O)(=O)N(C)C)CC1	none (no result: LMPTP block, SUMO1-SIM PPI, STEP inh, DNMT1 inh)
CC1CCC(NC(=O)C2CCN(C(=O)Nc3ccccc3)CC2)CC1 (stereo not drawn)	none
CN(/N=C/c1ccncc1)c1cnn(-c2ccc(F)c(Cl)c2)c(=O)c1Cl	Scp-1 inhibitor 54 | Scp-1 conf inactive | MG interference inactive
Cc1cc(-c2nc3cc(F)ccc3s2)ccc1N	none
CCCCCC(=O)Nc1cccc(C2=NOC3(C2)C[C@@H](C(N)=O)N(C(=O)c2ccc(OC)cc2)C3)c1 (stereo partly drawn)	none
